In the library only some 12% were active in any assay of this set; here they are far more common.
MT stabilize HCS: microtubule stabilization, imaging screen. HeLa tubulin immunostaining HCS, 24 h; share of cells brighter than vehicle mean+2SD. % tubulin-high responders, % at 10 µM. hit rate 0.83% among 200,000;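 active = plate Z-score above 3 for both tubulin-high and condensed-nucleus cell shares, with cell loss under 80%, at 10 µM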;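 note: anti alpha tubulin signal scored within the nucleus-defined area of each cell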
bCat nuc transl: alters nuclear translocation of beta-catenin in HeLa cells; hit rate 0.3% among 190,000; nuclear translocation activity, % at 5 µM; immunofluorescence imaging; AID 1665;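 active = nuclear translocation activity above 50% at 5 µM, with a well cell count of 50 or more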;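 note: per-cell ratio of nuclear to cytoplasmic median beta-catenin stain intensity; plate controls were DMSO negative control for no effect and GSK-3 inhibitor IX positive control for full effect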
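Technique: fluorescence imaging of beta-catenin antibody stain plus DAPI / Material: human HeLa cell line / Incubation: compound treatment 24 h, 37°C, 5% CO2 / Read-out basis: % activation of per-cell nuclear versus cytoplasmic median beta-catenin signal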
CHOP inh: blocks CHOP induction under ER stress | CHO-K1 CHOP-promoter luciferase, tunicamycin-induced, 15-18 h | inhibition, % at 10 µM | hit rate 3.8% among 220,000;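 active = compounds that reduced the stress-induced luciferase reporter signal by more than about 70% of percent inhibition, limit read from the data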;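 note: 0% = tunicamycin plus vehicle and 100% = wells without tunicamycin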
Autophagy mod: alters autophagy in cells; MEF GFP-LC3 puncta imaging; test concentration mostly 10 µM; hit rate 0.98% among 190,000; AID 463193; calls only at 10 µM (by protocol);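 active = percentage of spot-positive cells more than 3 SD above its plate mean, without a fluorescence outlier flag or 80% toxicity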;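 note: spot-positive cell cutoff set from DMSO-treated cells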
Dynein transport: dynein cargo transport inhibition. hit rate 0.47% among 220,000. z-score, hits read low. 3617.4 mouse cells, GR-EGFP nuclear translocation imaging; test concentration mostly 20 µM; stimulated with dexamethasone, 1 µM; active compounds read low. AID 1381;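 active = plate z-score of nuclear minus cytoplasmic receptor signal below a set negative limit, without overly bright fluorescence or cell loss, cut at about -3.5 in these data, passing the limit was not always enough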;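 note: z-score of nuclear minus cytoplasmic ring GR-EGFP intensity difference per well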
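Also added: dexamethasone, 1.0 µM final. Medium: tet-free, stripped-serum medium. Detection: fixed, Hoechst-stained cells imaged at 10x for EGFP. Read-out: nuclear-to-cytoplasmic GR-EGFP distribution per well. Times: induction 48 h, compound 1 h, agonist 30 min.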
L major viab: reduces viability of Leishmania major promastigotes | resazurin fluorescence viability | hit rate 9% among 200,000 | AID 1063 | inhibition, % at 10 µM; in the data active = inhibition above about 50%;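 note: promastigotes grown with compound for 44 hours at 28 °C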
* = called active by the depositor; i = inactive; x = no result shown; + = active, no number.

SMILES	MT stabilize HCS	bCat nuc transl	CHOP inh	Autophagy mod	Dynein transport	L major viab
CCOC(=O)C1(CC)CC(CSc2nc3ccccc3[nH]2)OC1=O (stereo unspecified)	5.3	-5.3	-1.1	i	-0.77	-6.1
O=C(O)C1C2C=CC(C2)C1C(=O)N1CCN(C/C=C/c2ccccc2)CC1 (stereo unspecified)	1.6	1.9	28.3	i	0.941	87.9*
COc1ccc(CNS(=O)(=O)NCc2ccc(OC)c(OC)c2)cc1OC	2.5	0.1	23.8	i	-0.115	3.1
CCc1ccc(N=CC23c4ccccc4C(c4ccccc42)C2C(=O)N(c4ccc(OC)cc4)C(=O)C23)cc1 (stereo unspecified)	2.5	x	39.0	i	-0.797	89.3*
NC1=NC[C@H](CC2CCCCC2)N1CCc1cc(C(F)(F)F)cc(C(F)(F)F)c1	x	-2.0	94.4*	x	-5.55	x
O=C(O)CNC(=S)N(Cc1ccccc1)Cc1cccs1	3.3	0.3	-2.0	i	0.903	-0.6
CCn1ncc(CNC(=O)c2cccc([N+](=O)[O-])c2)c1C	3.0	1.4	10.8	i	0.661	-4.2
O=C(C1COc2ccccc2O1)N1CCN(Cc2ccc3c(c2)OCO3)CC1 (stereo unspecified)	4.9	1.0	40.3	i	-0.162	89.2*
CC(C)CNC(=S)N(Cc1ccco1)Cc1cc2cc3c(cc2[nH]c1=O)OCCO3	33.4*	-1.1	-5.7	i	0.841	88.1*
NC(=O)N/N=C/c1cn(CC(=O)Nc2ccc(F)cc2)c2ccccc12	x	-0.8	2.3	x	-0.388	x
COc1cccc(-c2nn(C)c3sc(C(=O)Nc4ccc5c(c4)OCCO5)cc23)c1	3.4	-0.1	28.7	+	0.795	39.8
CCN1/C(=C2/OC(=S)N(C)C2=O)Sc2ccccc21	8.6	-1.4	23.0	i	-0.447	3.3
Cc1cc(C)c(S(=O)(=O)Nc2cccc(S(=O)(=O)NC3=NCCC3)c2)c(C)c1	2.0	4.3	8.2	i	0.201	-8.5
COC(=O)c1ccc(Oc2cc(C)nc(-n3nc(C)cc3C)n2)cc1	20.0*	x	x	i	0.583	6.6
COc1cc(C2SCC(=O)N2c2nnc(C34CC5CC(CC(C5)C3)C4)s2)cc(OC)c1OC (stereo unspecified)	1.9	-2.0	40.1	i	-1.43	1.1
COc1ccc(CNCCC(c2ccc(F)cc2)c2ccc(OC(C)C)cc2)cc1OC (stereo unspecified)	x	3.6	81.8*	x	-1.77	x
CC(C)=CCN1CCN(Cc2nc(-c3ccccc3)cs2)CC1CCO (stereo unspecified)	3.1	3.3	15.6	i	0.496	69.8*
CCOc1cc(C(=O)O/N=C(\N)c2ccc([N+](=O)[O-])cc2)cc(OCC)c1OCC	1.8	-0.4	79.3*	i	-0.759	-3.5
O=C(Nc1ncc(Cc2ccccc2Cl)s1)c1ccc([N+](=O)[O-])cc1	4.6	-2.2	29.7	i	0.59	-4.3
CCOC(=O)C1=C(O)/C(=C/c2ccccn2)SC1=Nc1ccc(Cl)cc1	2.8	-0.1	29.9	i	-0.495	65.3*
C=CCNC(=O)NC(=O)COC(=O)/C(C#N)=C/c1ccc(OC)cc1	3.2	-1.7	-3.2	i	0.378	-0.9
Cc1onc(-c2ccccc2)c1C(=O)N1CCN(Cc2ccc3c(c2)OCO3)CC1	1.0	0.0	3.8	i	-1.3	-4.3
Cc1cccc(NC(=O)c2cc3c(s2)-c2c(C)cccc2OC3)n1	x	0.1	-11.2	x	1.33	x
CCS(=O)(=O)CCSc1nc2ccccc2o1	3.4	x	22.0	i	-0.252	-2.3
NC(=O)c1ccc(OCC(F)(F)F)nc1	x	-0.1	1.4	x	0.426	x
SMILES	MT stabilize HCS	bCat nuc transl	CHOP inh	Autophagy mod	Dynein transport	L major viab
CCCN1CCC(=NNC(=O)c2ccc(Br)o2)CC1	3.2	-1.4	-5.8	i	-0.0564	-3.1
COc1cccc(/C=C2\SC(=O)N(CCC(=O)NNC(=O)c3ccccc3Cl)C2=O)c1	5.6	-1.3	15.8	i	1.03	-2.8
CCN(CC(O)CON=C1c2ccccc2-c2ccccc21)S(=O)(=O)c1ccc(Cl)cc1 (stereo unspecified)	3.0	3.4	36.7	i	-0.694	100.1*
O=C(Nc1ccc2oc(-c3cccc(F)c3)nc2c1)c1ccccc1F	1.7	-5.9	72.6*	i	2.07	-5.1
CCOc1cc(CNCCc2ccc(S(N)(=O)=O)cc2)cc(Cl)c1OCc1ccccc1	2.3	4.6	70.3*	i	-2.99	100.5*
Fc1cccc2sc(Nc3nc4c(F)cccc4s3)nc12	3.2	-0.8	87.8*	i	-0.628	-7.9
Cc1cc(C)cc(NC(=S)NC2CC3CCCC(C2)N3C2CC2)c1 (stereo unspecified)	4.5	-0.1	-3.4	i	-0.027	55.0*
O=C(c1cnn2c(C(F)F)cc(-c3ccccc3)nc12)N1CCc2ccccc21	5.4	2.4	3.6	i	-0.0549	-7.1
CCOC(=O)N1CCN(CCC(=O)Nc2cc([N+](=O)[O-])ccc2OC)CC1	1.7	-0.3	-38.6	i	2.26	3.6
CCOC(=O)C1=C(O)/C(=C/c2ccc(OCC(=O)O)c(OCC)c2)SC1=Nc1ccccc1	3.5	0.0	16.5	i	0.246	11.4
CC1=Nc2ccccc2N=C(NC(=O)CN2CCN(c3ccc(F)cc3)CC2)C1c1ccccc1 (stereo unspecified)	x	1.8	-20.2	x	-0.859	x
S=C(Nc1cccc(Cl)c1)NC1CC2CCCC(C1)N2C1CCCC1 (stereo unspecified)	2.3	-0.8	26.2	i	-0.515	72.9*
COc1ccccc1CCNC(=O)CSc1nnc2ccc(-c3ccncc3)nn12	4.1	-0.3	8.7	i	-0.456	6.2
COc1ccc(-c2nc3ccccc3s2)cc1	2.8	0.7	61.9	i	0.278	0.0
S=C(Nc1ccc(Oc2ccccc2)cc1)NC1CCCCC1	3.2	2.0	75.2*	i	0.0791	15.7
CC(=O)c1ccc(NC(=O)c2ccc(S(=O)(=O)N3CCCC3)cc2)cc1	1.5	-3.3	16.6	i	-0.682	98.0*
CCOC(=O)c1c(C)n(-c2ccc(C)cc2)c2ccc(OCC(O)CNCC3CCCO3)cc12 (stereo unspecified)	3.0	x	59.7	i	-2.46	100.4*
CN(C)c1nc(OCCNC(=O)Nc2ccc(Cl)cc2)nc(N(C)C)n1	3.1	-3.3	12.5	i	1.5	-2.6
Cc1cc(N/N=C/c2ccccc2Cl)nc(NCc2ccccc2)n1	3.2	0.6	7.6	i	0.554	86.4*
O=C(CCC1CCCCC1=O)c1ccccc1 (stereo unspecified)	3.7	-4.3	-16.6	i	0.183	-1.6
CCN(CC)C(=S)Nc1ccc(Cl)c(Cl)c1	2.5	0.3	30.0	i	1.6	61.8*
Oc1ccccc1/C=N/Nc1ccnc(SCc2ccccc2)n1	4.8	-0.5	36.1	i	3.02	96.2*
